Series [1] deals with T1, MAO B (monoamine oxidase B) (Rattus norvegicus, UniProt P19643).
T1 sequence (P19643 whole entry): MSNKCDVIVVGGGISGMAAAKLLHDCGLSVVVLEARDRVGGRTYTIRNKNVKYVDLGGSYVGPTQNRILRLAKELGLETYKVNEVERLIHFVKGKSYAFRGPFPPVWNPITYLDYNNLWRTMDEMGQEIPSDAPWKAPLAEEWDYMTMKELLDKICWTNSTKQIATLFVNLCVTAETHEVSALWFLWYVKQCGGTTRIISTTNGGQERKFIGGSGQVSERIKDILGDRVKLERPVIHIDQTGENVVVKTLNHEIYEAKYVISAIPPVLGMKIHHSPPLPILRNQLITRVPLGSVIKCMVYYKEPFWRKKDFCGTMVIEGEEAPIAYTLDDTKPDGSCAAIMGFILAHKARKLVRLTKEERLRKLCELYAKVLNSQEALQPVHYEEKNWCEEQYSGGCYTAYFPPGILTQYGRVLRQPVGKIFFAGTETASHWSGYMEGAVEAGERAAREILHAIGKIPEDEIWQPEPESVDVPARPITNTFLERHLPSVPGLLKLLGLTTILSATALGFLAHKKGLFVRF
As to the kind of experiment: Inhibitory activity against monoamine oxidase B (MAO B) from rat brain using a radiometric procedure with [14C]- phenethylamine atb 10 uM. The settings on record: rat brain monoamine oxidase B preparation, probe [14C]-phenethylamine. In a few lines: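 Rat brain mitochondrial MAO extract preincubated ± inhibitor 15 min at 37 °C in 50 mM potassium phosphate pH 7.4. […] Blanks contained 2 mM pargyline. Stopped with HCl, products extracted into ethyl acetate/toluene, scintillation counted. Triplicates. IC50 from mean % inhibition vs log concentration plot.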

For series [2], the target named is T2, Amine oxidase [flavin-containing] A (Rattus norvegicus, UniProt P21396).
T2 sequence (P21396 whole entry): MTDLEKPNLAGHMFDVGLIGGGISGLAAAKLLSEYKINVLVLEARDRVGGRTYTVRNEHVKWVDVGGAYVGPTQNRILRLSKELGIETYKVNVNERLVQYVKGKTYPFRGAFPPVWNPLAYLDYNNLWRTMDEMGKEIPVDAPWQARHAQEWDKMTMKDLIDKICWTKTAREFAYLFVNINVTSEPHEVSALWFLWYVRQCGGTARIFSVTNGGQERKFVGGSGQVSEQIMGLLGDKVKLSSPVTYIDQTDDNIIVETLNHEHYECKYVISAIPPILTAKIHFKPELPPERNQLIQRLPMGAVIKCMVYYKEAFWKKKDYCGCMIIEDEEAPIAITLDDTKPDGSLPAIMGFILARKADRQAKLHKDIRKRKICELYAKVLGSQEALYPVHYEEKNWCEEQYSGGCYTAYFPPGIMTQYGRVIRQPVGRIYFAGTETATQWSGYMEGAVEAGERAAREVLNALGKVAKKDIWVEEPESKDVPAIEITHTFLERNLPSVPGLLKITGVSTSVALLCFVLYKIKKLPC
As to the kind of experiment: Inhibitory activity against monoamine oxidase A (MAO A) from rat brain using a radiometric procedure with [3H]- serotonin. In a few lines:
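Rat brain mitochondrial MAO extract was preincubated with or without inhibitor for 15 min at 37 °C in 50 mM potassium phosphate, pH 7.4. […] Blanks contained 2 mM pargyline. Reactions were stopped with HCl, products extracted into ethyl acetate/toluene and counted by scintillation. Triplicates were averaged as % inhibition, and IC50 was taken from % inhibition vs log concentration.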

In general, inhibition refers to the percentage by which the read-out fell short of the control. A higher inhibition goes with a response far below the control. One may read the IC50 as the concentration that gives 50% inhibition. Low readings indicate higher potency, high ones lower potency.

In the case of `CC(=O)Nc1ccc2c(c1)[nH]c1ccccc12`, in series [1], the inhibition at 10 uM turned out to be 38%. The IC50 in series [2] is 43 nM.
